For assay [1], the system named is Human immunodeficiency virus 1. In words: Antiviral activity against HIV1 NL4-3 infected in human HeLa37 cells assessed as inhibition of viral infectivity after 40 hrs by single round infectivity assay. The class given is functional, organism-based. The settings on record: Human immunodeficiency virus 1, NL4-3, HeLa37, 40 h. The method, boiled down: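 HIV-1 NL4-3 and compound mixed, then added to HeLa37 cells (5×10^4 cells/well) at MOI ~0.005. Infection maintained 40 h. Cells fixed in 75% acetone/25% water and immunostained with human anti-HIV antisera. HIV antigen-positive cells counted and normalized to controls at the same DMSO level (DMSO ≤0.5%). IC50 and IC90 taken from dose-response curves. Triplicates, three independent experiments.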

Assay [2] is described as follows: Cytotoxicity against human HeLa37 cells assessed as cell viability by ATPLite assay. The class given is functional. To be noted: for CC50: Homo sapiens, HeLa37, read-out: LC50 (the source's name). The method, boiled down:
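HeLa37 cells plated and dosed as in the infectivity assay, compounds up to 100 μg/mL, DMSO ≤0.5%. A separate DMSO dose-response (0.05–0.5%) was run, and its effect on viability was subtracted. LC50 and LC90 taken from dose-response. Triplicates, three independent experiments.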

SMILES strings stand for the structures. Where only a bound is given, the exact number is not on record here.

As to `COc1c(C=O)c(OC)c(C(C)=O)c2c1CCC(C)(C)O2`, in assay [1], the IC50 was 55.3 µM and the IC90 was > 100 µM. For the same molecule, in assay [2], the CC50 is > 100 µM.
On to `CC(=O)c1c(O)c(C=O)c2c(c1O)C=CC(C)(C)O2`, for which, in assay [1], the half-inhibitory concentration (IC50) was determined as 34.6 µM and the IC90 came to 98.2 µM. In addition, the CC50 in assay [2] was > 100 µM.
Take `CC1(C)CCc2c(O)c(C(=O)CC(=O)c3ccccc3)c(O)c(C=O)c2O1`: in assay [1], the 50% inhibitory concentration (IC50) worked out at 40.7 µM and the IC90 came to 86.6 µM. Moreover, the CC50 in assay [2] turned out to be 84.2 µM.
Turning to `CC1(C)CCc2c(O)c(C=O)c(O)c(C=O)c2O1`, in assay [1], the IC50 was 77.3 µM and the IC90 was > 100 µM. Besides, the CC50 in assay [2] was > 100 µM.
As for `CC(=O)c1c(O)c(C=O)c2c(c1O)CCC(C)(C)O2`, in assay [1], the IC50 is 30.2 µM and the IC90 came to 85 µM. Moreover, in assay [2], the LC90 was 258 µM and the CC50 was 145 µM.
Regarding `CC(=O)c1c(O)c(C=O)c(O)c2c1OC(C)(C)CC2`, in assay [1], the concentration for half-maximal inhibition (IC50) was 39.8 µM and the IC90 worked out at 85.6 µM. Also, the CC50 in assay [2] is > 100 µM.
Regarding `CC(=O)c1c(O)c2c(c(C(C)=O)c1O)OC(C)(C)CC2`, in assay [1], the half-maximal inhibitory concentration (IC50) was > 100 µM and the IC90 is > 100 µM. The CC50 in assay [2] was > 100 µM.

For the origin of these results see ChEMBL document CHEMBL1681680, “Synthesis of chroman aldehydes that inhibit HIV” (Bioorg Med Chem Lett, 2011).
